Test results as given in ChEMBL document CHEMBL2413020 (Bioorg Med Chem, 2013).
Calls of active or inactive are those of the source. The rule behind the calls is not given here.

Tests used:
Rattus norvegicus [1] = experiment: Antiinflammatory activity in Wistar albino rat assessed as inhibition of carrageenan-induced paw edema at 50 mg/kg, po administered 30 mins prior to carrageenan challenge measured at 3 hrs by plethysmometric analysis relative to control; type: functional
Summary of the method: (§1)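 Groups of six male Wistar albino rats (200–250 g), fasted 12 h before and during the test. Agents given orally at 50 mg/kg; vehicle controls received tween 80 (95:5). After 30 min, 0.1 mL of 1% w/v carrageenan in saline injected subplantar into the left hind paw. Paw volume by plethysmometer at 0 h (within 30 s) and at 1, 2, 3 and 4 h. % edema inhibition from (Vt−V0) vs control; mean SEM, ANOVA.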

Rattus norvegicus [2] = experiment: Antiinflammatory activity in Wistar albino rat assessed as inhibition of carrageenan-induced paw edema at 50 mg/kg, po administered 30 mins prior to carrageenan challenge measured at 2 hrs by plethysmometric analysis relative to control; type: functional; summary of the method: as §1
[3] = biological target: T1, Prostaglandin G/H synthase 1 (Ovis aries) (UniProt P05979); experiment: Inhibition of ovine COX1 using arachidonic acid as substrate assessed as production of PGF2alpha at 30 uM preincubated for 10 mins followed by substrate addition measured after 2 mins by EIA in presence of stannous chloride relative to control
T1 sequence (whole entry): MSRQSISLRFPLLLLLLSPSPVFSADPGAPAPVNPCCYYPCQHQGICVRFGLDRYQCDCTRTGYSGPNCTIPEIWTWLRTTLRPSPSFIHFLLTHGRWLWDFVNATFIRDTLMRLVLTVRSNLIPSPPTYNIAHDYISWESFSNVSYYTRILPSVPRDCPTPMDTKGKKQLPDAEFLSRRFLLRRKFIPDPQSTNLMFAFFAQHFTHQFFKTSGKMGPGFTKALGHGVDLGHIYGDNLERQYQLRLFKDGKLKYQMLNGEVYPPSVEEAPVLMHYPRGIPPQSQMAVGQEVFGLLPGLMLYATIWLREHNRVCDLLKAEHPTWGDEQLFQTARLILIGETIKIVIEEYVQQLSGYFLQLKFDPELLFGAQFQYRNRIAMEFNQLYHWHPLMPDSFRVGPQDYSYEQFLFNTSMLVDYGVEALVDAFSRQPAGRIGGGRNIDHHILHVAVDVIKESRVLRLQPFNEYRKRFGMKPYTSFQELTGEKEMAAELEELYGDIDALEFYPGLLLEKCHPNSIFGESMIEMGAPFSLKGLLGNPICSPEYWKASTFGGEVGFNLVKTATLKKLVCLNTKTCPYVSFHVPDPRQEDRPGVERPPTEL

Rattus norvegicus [4] = experiment: Antiinflammatory activity in Wistar albino rat assessed as inhibition of carrageenan-induced paw edema at 50 mg/kg, po administered 30 mins prior to carrageenan challenge measured at 4 hrs by plethysmometric analysis relative to control; type: functional; summary of the method: as §1
Rattus norvegicus [5] = experiment: Antiinflammatory activity in Wistar albino rat assessed as inhibition of carrageenan-induced paw edema at 50 mg/kg, po administered 30 mins prior to carrageenan challenge measured at 1 hr by plethysmometric analysis relative to control; type: functional; summary of the method: as §1
[6] = biological target: T2, Prostaglandin G/H synthase 1 (Ovis aries, UniProt P05979); experiment: Inhibition of ovine COX1 using arachidonic acid as substrate assessed as production of PGF2alpha preincubated for 10 mins followed by substrate addition measured after 2 mins by EIA in presence of stannous chloride
T2 sequence (P05979 whole entry): T1 sequence (whole entry)
Summary of the method: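 Kit-based EIA in 0.1 M Tris-HCl pH 8 with 2 mM phenol. Enzyme and compound preincubated 10 min at 37 °C; arachidonic acid started a 2 min reaction, stopped with 1 M HCl, then stannous chloride 5 min at room temperature. EIA plate incubated 18 h, Ellman's reagent, read at 410 nm.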

Rattus norvegicus [7] = experiment: Antiinflammatory activity in Wistar albino rat assessed as inhibition of carrageenan-induced paw edema at 50 mg/kg, ip administered 30 mins prior to carrageenan challenge measured at 2 hrs by plethysmometric analysis relative to control; type: functional; conditions: route intraperitoneal
Summary of the method: (§2)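 Male Wistar albino rats (200–250 g), food withdrawn 12 h before and during the test, in groups of six. Reference drug given ip; controls received tween 80 (95:5). At 30 min, 0.1 mL of 1% w/v carrageenan in saline injected subplantar into the left hind paw. Plethysmometer paw volume read within 30 s, then at 1–4 h. % inhibition vs control (Vt−V0); mean SEM, ANOVA.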

Rattus norvegicus [8] = experiment: Antiinflammatory activity in Wistar albino rat assessed as inhibition of carrageenan-induced paw edema at 50 mg/kg, ip administered 30 mins prior to carrageenan challenge measured at 4 hrs by plethysmometric analysis relative to control; type: functional; conditions: route intraperitoneal; summary of the method: as §2
Rattus norvegicus [9] = experiment: Antiinflammatory activity in Wistar albino rat assessed as inhibition of carrageenan-induced paw edema at 50 mg/kg, ip administered 30 mins prior to carrageenan challenge measured at 1 hr by plethysmometric analysis relative to control; type: functional; conditions: route intraperitoneal; summary of the method: as §2
Rattus norvegicus [10] = experiment: Antiinflammatory activity in Wistar albino rat assessed as inhibition of carrageenan-induced paw edema at 50 mg/kg, ip administered 30 mins prior to carrageenan challenge measured at 3 hrs by plethysmometric analysis relative to control; type: functional; conditions: route intraperitoneal; summary of the method: as §2

inhibition [3] | IC50 [6] [nM] | Compound | inhibition in vivo at 50 mg/kg (Rattus norvegicus [1]) [%] | inhibition in vivo at 50 mg/kg (Rattus norvegicus [2]) [%] | inhibition in vivo at 50 mg/kg (Rattus norvegicus [4]) [%] | inhibition in vivo at 50 mg/kg (Rattus norvegicus [5]) [%] | inhibition in vivo at 50 mg/kg (Rattus norvegicus [7]) [%] | inhibition in vivo at 50 mg/kg (Rattus norvegicus [8]) [%] | inhibition in vivo at 50 mg/kg (Rattus norvegicus [9]) [%] | inhibition in vivo at 50 mg/kg (Rattus norvegicus [10]) [%]
97.9% | 1420 | NC(=S)c1ccc(-n2nc(C(F)(F)F)cc2-c2ccccc2)cc1 | 49.7 | 74.9 | 50 | 82.8 | – | – | – | –
inactive | – | N#Cc1ccc(-n2nc(C(F)(F)F)cc2-c2ccco2)cc1 | 67.6 | 79.1 | 61.6 | 79.8 | – | – | – | –
13.4% | > 30000 | N#Cc1ccc(-n2nc(C(F)(F)F)cc2-c2ccc(Br)cc2)cc1 | 83.8 | 88.8 | 86.4 | 78.8 | – | – | – | –
– | – | NC(=S)c1ccc(-n2nc(C(F)(F)F)cc2-c2ccc3ccccc3c2)cc1 | 53.2 | 72.9 | 46 | 92.9 | – | – | – | –
inactive | – | N#Cc1ccc(-n2nc(C(F)(F)F)cc2-c2ccc(F)cc2)cc1 | 84.4 | 81.1 | 90.4 | 79.8 | – | – | – | –
– | – | COc1ccc(-c2cc(C(F)(F)F)nn2-c2ccc(C(N)=S)cc2)cc1 | 65.9 | 77.9 | 52.9 | 78.8 | – | – | – | –
97% | 1110 | N#Cc1ccc(-n2nc(C(F)(F)F)cc2-c2ccccc2)cc1 | 84.4 | 81.1 | 91 | 91.9 | – | – | – | –
inactive | – | N#Cc1ccc(-n2nc(C(F)(F)F)cc2-c2ccc(Cl)cc2)cc1 | 67.6 | 76.5 | 65 | 26.3 | – | – | – | –
– | – | COc1ccc2c(c1)c(CC(=O)O)c(C)n2C(=O)c1ccc(Cl)cc1 [INDOMETHACIN] | – | – | – | – | 90.3 | 90.2 | 96 | 85
44.3% | > 30000 | Cc1ccc(-c2cc(C(F)(F)F)nn2-c2ccc(C(N)=S)cc2)cc1 | 60.1 | 79.4 | 51.7 | 73.7 | – | – | – | –
20.7% | – | N#Cc1ccc(-n2nc(C(F)(F)F)cc2-c2ccc3ccccc3c2)cc1 | 59.5 | 67.8 | 48 | 84.8 | – | – | – | –
inactive | – | N#Cc1ccc(-n2nc(C(F)(F)F)cc2-c2cccs2)cc1 | 57.8 | 71.4 | 55.9 | 81.8 | – | – | – | –
86.1% | 2350 | NC(=S)c1ccc(-n2nc(C(F)(F)F)cc2-c2ccc(Br)cc2)cc1 | 72.8 | 84.9 | 60.3 | 54.5 | – | – | – | –
– | – | COc1ccc(-c2cc(C(F)(F)F)nn2-c2ccc(C#N)cc2)cc1 | 69.9 | 85.2 | 54.8 | 44.4 | – | – | – | –
20.1% | > 30000 | NC(=S)c1ccc(-n2nc(C(F)(F)F)cc2-c2ccco2)cc1 | 58.4 | 77.4 | 59.8 | 82.8 | – | – | – | –
inactive | > 30000 | NC(=S)c1ccc(-n2nc(C(F)(F)F)cc2-c2ccc(F)cc2)cc1 | 71.7 | 85.4 | 82.8 | 74.8 | – | – | – | –
inactive | – | Cc1ccc(-c2cc(C(F)(F)F)nn2-c2ccc(C#N)cc2)cc1 | 82.7 | 87.2 | 80.2 | 65.7 | – | – | – | –
39.8% | – | NC(=S)c1ccc(-n2nc(C(F)(F)F)cc2-c2cccs2)cc1 | 57.2 | 73.4 | 61.5 | 85.9 | – | – | – | –
86.9% | 1110 | NC(=S)c1ccc(-n2nc(C(F)(F)F)cc2-c2ccc(Cl)cc2)cc1 | 63 | 77.4 | 61.5 | 89.9 | – | – | – | –
